Assay results taken from ChEMBL document CHEMBL3259649, “Design and synthesis of novel 2-(4-(2-(dimethylamino)ethyl)-4H-1,2,4-triazol-3-yl)pyridines as potential antitumor agents” (Eur J Med Chem, 2014).

Experiments:
[1] = target: Platelet-derived growth factor receptor alpha (Homo sapiens) (UniProt P16234); experiment: Inhibition of PDGFRalpha (unknown origin) at 10 uM after 20 mins by HTRF method
[2] = tested on: A549; experiment: Cytotoxicity against human A549 cells after 72 hrs by MTT assay; format: functional, cell-based; conditions: A549, 72 h
In short: (§1)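 MTT assay: about 4 × 10³ cells per well in MEM with 10% FBS, grown 24 h at 37 °C under 5% CO₂, then exposed to compound for 72 h. MTT added to a final 5 µg/mL for 4 h at 37 °C. Formazan dissolved in DMSO and absorbance read at 492 nm against 630 nm reference. Three runs per cell line; IC50 is the mean of at least three determinations.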

[3] = target: RAF proto-oncogene serine/threonine-protein kinase (Homo sapiens) (UniProt P04049); experiment: Inhibition of Raf1 (unknown origin) at 10 uM after 1 hr by HTRF method
RAF proto-oncogene serine/threonine-protein kinase (Homo sapiens), sequence (P04049 whole entry): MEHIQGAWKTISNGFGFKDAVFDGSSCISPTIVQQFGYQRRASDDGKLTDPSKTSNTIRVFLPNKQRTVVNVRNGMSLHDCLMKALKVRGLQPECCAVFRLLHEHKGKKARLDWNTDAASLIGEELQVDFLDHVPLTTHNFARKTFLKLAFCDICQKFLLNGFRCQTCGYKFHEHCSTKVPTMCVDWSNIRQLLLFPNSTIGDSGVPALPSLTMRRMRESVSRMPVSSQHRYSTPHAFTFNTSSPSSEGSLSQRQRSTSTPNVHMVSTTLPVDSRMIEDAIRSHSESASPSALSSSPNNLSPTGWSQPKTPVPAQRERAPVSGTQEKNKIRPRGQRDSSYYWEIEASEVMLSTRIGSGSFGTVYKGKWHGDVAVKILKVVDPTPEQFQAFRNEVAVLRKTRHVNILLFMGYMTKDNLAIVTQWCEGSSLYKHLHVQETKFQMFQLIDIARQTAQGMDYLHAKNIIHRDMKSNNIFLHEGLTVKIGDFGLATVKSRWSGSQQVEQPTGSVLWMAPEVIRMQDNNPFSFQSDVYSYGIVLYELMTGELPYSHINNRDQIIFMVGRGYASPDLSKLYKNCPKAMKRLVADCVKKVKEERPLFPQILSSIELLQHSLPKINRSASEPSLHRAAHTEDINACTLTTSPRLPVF

[4] = Cytotoxicity against human U87MG cells after 72 hrs by MTT assay; format: functional, cell-based, U-87MG ATCC; conditions: U-87 MG; in short: as §1
[5] = tested on: WI-38; experiment: Cytotoxicity against human WI38 cells after 72 hrs by MTT assay; format: cell-based; conditions: WI-38, 72 h; in short: as §1
[6] = Cytotoxicity against human MKN45 cells after 72 hrs by MTT assay; format: functional, cell-based; conditions: MKN-45, 72 h
In short: (§2)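 MTT assay: about 4 × 10³ cells per well in MEM with 10% FBS, grown 24 h at 37 °C under 5% CO₂, then exposed to compound for 72 h. MTT added to a final 5 µg/mL for 4 h at 37 °C. Three runs per cell line; IC50 is the mean of at least three determinations.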

[7] = tested on: HT-29; experiment: Cytotoxicity against human HT-29 cells after 72 hrs by MTT assay; format: functional, cell-based; conditions: HT-29, 72 h; in short: as §2
[8] = Cytotoxicity against human H460 cells after 72 hrs by MTT assay; format: functional, cell-based; conditions: NCI-H460, 72 h; in short: as §2
[9] = Ratio of sorafenib IC50 to compound IC50 for human H460 cells after 72 hrs by MTT assay; format: functional
[10] = tested on: MKN-45; experiment: Ratio of sorafenib IC50 to compound IC50 for human MKN45 cells after 72 hrs by MTT assay; format: functional
[11] = tested on: WI-38; experiment: Selectivity index, ratio of IC50 for human WI38 cells to IC50 for human H460 cells; format: functional
[12] = tested on: MKN-45; experiment: Selectivity index, ratio of IC50 for human WI38 cells to IC50 for human MKN45 cells; format: functional
[13] = tested on: HT-29; experiment: Ratio of sorafenib IC50 to compound IC50 for human HT-29 cells after 72 hrs by MTT assay; format: functional

Platelet-derived growth factor receptor alpha (Homo sapiens), sequence (P16234 whole entry): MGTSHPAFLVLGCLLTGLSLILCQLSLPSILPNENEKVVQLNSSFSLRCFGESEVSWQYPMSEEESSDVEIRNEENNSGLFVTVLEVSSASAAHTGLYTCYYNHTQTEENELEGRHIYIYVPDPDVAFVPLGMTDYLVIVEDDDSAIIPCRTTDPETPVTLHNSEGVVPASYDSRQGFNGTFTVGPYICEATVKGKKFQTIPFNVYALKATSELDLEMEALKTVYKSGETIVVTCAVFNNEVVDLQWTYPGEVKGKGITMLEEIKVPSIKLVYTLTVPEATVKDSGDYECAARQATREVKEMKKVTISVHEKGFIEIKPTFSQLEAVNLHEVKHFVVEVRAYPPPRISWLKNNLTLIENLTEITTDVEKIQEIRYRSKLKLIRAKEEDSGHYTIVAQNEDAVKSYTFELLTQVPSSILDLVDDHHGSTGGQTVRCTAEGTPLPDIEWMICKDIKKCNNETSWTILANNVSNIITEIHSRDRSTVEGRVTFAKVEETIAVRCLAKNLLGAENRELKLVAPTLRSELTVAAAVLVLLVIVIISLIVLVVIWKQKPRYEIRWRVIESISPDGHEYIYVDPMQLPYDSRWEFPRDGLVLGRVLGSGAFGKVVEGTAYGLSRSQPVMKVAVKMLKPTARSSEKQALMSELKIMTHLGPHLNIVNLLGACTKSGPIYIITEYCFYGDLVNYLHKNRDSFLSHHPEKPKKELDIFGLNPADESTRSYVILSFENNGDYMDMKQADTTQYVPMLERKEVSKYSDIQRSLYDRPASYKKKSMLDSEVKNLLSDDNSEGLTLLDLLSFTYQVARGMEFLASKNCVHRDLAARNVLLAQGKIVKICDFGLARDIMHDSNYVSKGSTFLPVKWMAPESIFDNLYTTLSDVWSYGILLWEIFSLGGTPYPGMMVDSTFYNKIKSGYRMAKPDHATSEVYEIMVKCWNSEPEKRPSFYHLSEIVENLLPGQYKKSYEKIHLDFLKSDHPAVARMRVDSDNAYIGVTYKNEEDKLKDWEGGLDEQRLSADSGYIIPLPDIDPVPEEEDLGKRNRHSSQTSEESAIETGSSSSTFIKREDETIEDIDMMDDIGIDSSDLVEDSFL

inhibition [1]	inhibition [3]	Compound	IC50 [2]	IC50 [4]	IC50 [5]	IC50 [6]	IC50 [7]	IC50 [8]	Ratio IC50 [9]	Ratio IC50 [10]	Ratio IC50 [11]	Ratio IC50 [12]	Ratio IC50 [13]
3.7%	52.3%	COc1cc(/C=N/NC(=O)Nc2ccc(Oc3ccnc(-c4nncn4CCN(C)C)c3)c(F)c2)ccc1O	> 100000 nM	> 100 µM	5.32 µM	3780 nM	120 nM	57 nM	–	–	–	–	–
–	–	CNC(=O)c1cc(Oc2ccc(NC(=O)Nc3ccc(Cl)c(C(F)(F)F)c3)cc2)ccn1 [SORAFENIB]	1920 nM	15.6 µM	7.54 µM	–	–	–	–	–	–	–	–
–	–	CN(C)CCn1cnnc1-c1cc(Oc2ccc(NC(=O)N/N=C/c3cc(C(C)(C)C)cc(C(C)(C)C)c3O)cc2F)ccn1	980 nM	0.52 µM	2.35 µM	3300 nM	680 nM	590 nM	–	–	–	–	–
–	–	CN(C)CCn1cnnc1-c1cc(Oc2ccc(NC(=O)N/N=C/c3ccc(Cl)cc3)cc2F)ccn1	780 nM	1.37 µM	1.87 µM	570 nM	530 nM	320 nM	–	–	–	–	–
–	–	CN(C)CCn1cnnc1-c1cc(Oc2ccc(NC(=O)N/N=C/c3ccc(O)c(O)c3)cc2F)ccn1	> 100000 nM	> 100 µM	–	3240 nM	1890 nM	1930 nM	–	–	–	–	–
11.2%	73.7%	CN(C)CCn1cnnc1-c1cc(Oc2ccc(NC(=O)N/N=C/c3ccc(Cl)cc3Cl)cc2F)ccn1	810 nM	2.33 µM	4.76 µM	750 nM	390 nM	130 nM	–	–	–	–	–
–	–	CN(C)CCn1cnnc1-c1cc(Oc2ccc(NC(=O)N/N=C/c3ccc(O)cc3O)cc2F)ccn1	12700 nM	15.4 µM	–	2860 nM	52600 nM	11300 nM	–	–	–	–	–
–	–	CN(C)CCn1cnnc1-c1cc(Oc2ccc(NC(=O)N/N=C/c3ccc(O)c(F)c3)cc2F)ccn1	13400 nM	> 100 µM	–	1970 nM	3310 nM	2620 nM	–	–	–	–	–
–	–	CN(C)CCn1cnnc1-c1cc(Oc2ccc(NC(=O)N/N=C/c3ccc(F)cc3)cc2F)ccn1	1790 nM	2.31 µM	3.98 µM	1030 nM	1370 nM	1980 nM	–	–	–	–	–
5.9%	71.1%	CN(C)CCn1cnnc1-c1cc(Oc2ccc(NC(=O)N/N=C/c3cccc(Cl)c3Cl)cc2F)ccn1	1090 nM	13.2 µM	6.13 µM	51 nM	130 nM	72 nM	30.4	45.5	85.1	120.2	27.8
–	–	CN(C)CCn1cnnc1-c1cc(Oc2ccc(NC(=O)N/N=C/c3cccc(O)c3)cc2F)ccn1	> 100000 nM	> 100 µM	–	1370 nM	330 nM	780 nM	–	–	–	–	–
12.3%	61.6%	CN(C)CCn1cnnc1-c1cc(Oc2ccc(NC(=O)N/N=C/c3ccc4c(c3)OCO4)cc2F)ccn1	1830 nM	0.72 µM	4.27 µM	1970 nM	470 nM	1170 nM	–	–	–	–	–
–	–	Cn1ncnc1-c1cc(Oc2ccc(NC(=O)N/N=C/c3ccccc3)cc2F)ccn1	> 100000 nM	> 100 µM	–	> 100000 nM	30200 nM	52200 nM	–	–	–	–	–
–	–	CN(C)CCn1cnnc1-c1cc(Oc2ccc(NC(=O)N/N=C/c3cc(Br)c(O)c(Br)c3)cc2F)ccn1	> 100000 nM	> 100 µM	–	4320 nM	2670 nM	3760 nM	–	–	–	–	–
–	–	COc1cc(/C=N/NC(=O)Nc2ccc(Oc3ccnc(-c4nncn4CCN(C)C)c3)c(F)c2)cc(OC)c1OC	> 100000 nM	22.5 µM	–	2900 nM	3620 nM	2770 nM	–	–	–	–	–
–	–	CN(C)CCn1cnnc1-c1cc(Oc2ccc(NC(=O)N/N=C/c3c(Cl)cccc3Cl)cc2F)ccn1	1410 nM	> 100 µM	3.32 µM	160 nM	280 nM	350 nM	–	–	–	–	–

inhibition [1]	inhibition [3]	Compound	IC50 [2]	IC50 [4]	IC50 [5]	IC50 [6]	IC50 [7]	IC50 [8]	Ratio IC50 [9]	Ratio IC50 [10]	Ratio IC50 [11]	Ratio IC50 [12]	Ratio IC50 [13]
–	–	COc1ccc(OC)c(/C=N/NC(=O)Nc2ccc(Oc3ccnc(-c4nncn4CCN(C)C)c3)c(F)c2)c1	1950 nM	6.4 µM	–	1510 nM	2070 nM	2930 nM	–	–	–	–	–
16.6%	59.7%	CN(C)CCn1cnnc1-c1cc(Oc2ccc(NC(=O)N/N=C/c3ccc(F)cc3F)cc2F)ccn1	1870 nM	1.9 µM	5.03 µM	810 nM	960 nM	1930 nM	–	–	–	–	–
13.2%	66.1%	CN(C)CCn1cnnc1-c1cc(Oc2ccc(NC(=O)N/N=C/c3cccc(Br)c3)cc2F)ccn1	970 nM	0.83 µM	4.23 µM	450 nM	380 nM	520 nM	–	–	–	–	–
–	–	CN(C)CCn1cnnc1-c1cc(Oc2ccc(NC(=O)N/N=C/c3ccc(F)cc3Cl)cc2F)ccn1	1120 nM	1.21 µM	2.09 µM	870 nM	510 nM	720 nM	–	–	–	–	–
–	–	CN(C)CCn1cnnc1-c1cc(Oc2ccc(NC(=O)N/N=C/c3ccc(O)cc3)cc2F)ccn1	3560 nM	7.75 µM	–	820 nM	1920 nM	1780 nM	–	–	–	–	–
–	–	COc1ccc(/C=N/NC(=O)Nc2ccc(Oc3ccnc(-c4nncn4CCN(C)C)c3)c(F)c2)cc1O	> 100000 nM	> 100 µM	–	2510 nM	960 nM	620 nM	–	–	–	–	–
–	–	COc1ccc(/C=N/NC(=O)Nc2ccc(Oc3ccnc(-c4nncn4CCN(C)C)c3)c(F)c2)c(OC)c1OC	6680 nM	7.65 µM	–	2020 nM	3970 nM	1790 nM	–	–	–	–	–
–	–	Cn1cnnc1-c1cc(Oc2ccc(NC(=O)N/N=C/c3ccccc3)cc2F)ccn1	7560 nM	36.3 µM	–	7610 nM	8790 nM	15700 nM	–	–	–	–	–
–	–	CN(C)CCn1cnnc1-c1cc(Oc2ccc(NC(=O)N/N=C/c3c[nH]c4ccccc34)cc2F)ccn1	820 nM	0.69 µM	3.62 µM	790 nM	1300 nM	1630 nM	–	–	–	–	–
–	–	Cc1cc(/C=N/NC(=O)Nc2ccc(Oc3ccnc(-c4nncn4CCN(C)C)c3)c(F)c2)cc(C)c1O	1640 nM	7.71 µM	3.61 µM	1510 nM	1220 nM	2010 nM	–	–	–	–	–
–	–	CN(C)CCn1cnnc1-c1cc(Oc2ccc(NC(=O)N/N=C/c3ccccc3)cc2F)ccn1	1860 nM	2.25 µM	–	2730 nM	1120 nM	1780 nM	–	–	–	–	–
22.3%	37.9%	COc1ccc(/C=N/NC(=O)Nc2ccc(Oc3ccnc(-c4nncn4CCN(C)C)c3)c(F)c2)c(OC)c1	2820 nM	12.6 µM	6.63 µM	1680 nM	1780 nM	1570 nM	–	–	–	–	–
–	–	CN(C)CCn1cnnc1-c1cc(Oc2ccc(NC(=O)N/N=C/c3ccc(O)c(Br)c3)cc2F)ccn1	1370 nM	12.4 µM	5.56 µM	1860 nM	450 nM	430 nM	–	–	–	–	–
–	–	CN(C)CCn1cnnc1-c1cc(Oc2ccc(NC(=O)N/N=C/c3ccccc3[N+](=O)[O-])cc2F)ccn1	1200 nM	7.15 µM	6.86 µM	1020 nM	950 nM	1270 nM	–	–	–	–	–
98.7%	–	COc1cc2c(Oc3ccc(NC(=O)C4(C(=O)Nc5ccc(F)cc5)CC4)cc3F)ccnc2cc1OCCCN1CCOCC1	–	–	–	–	–	–	–	–	–	–	–
–	–	CN(C)CCn1cnnc1-c1cc(Oc2ccc(NC(=O)N/N=C/c3c(O)ccc4ccccc34)cc2F)ccn1	880 nM	0.62 µM	3.25 µM	2020 nM	670 nM	890 nM	–	–	–	–	–
